Results from ChEMBL document CHEMBL4270599, “Synthesis of a 3'-C-ethynyl-β-d-ribofuranose purine nucleoside library: Discovery of C7-deazapurine analogs as potent antiproliferative nucleosides” (Eur J Med Chem, 2018).

Columns and labels:
NCI-H23 [1] = assay: Cytotoxicity against human NCI-H23 cells after 48 hrs by SRB assay; assay type: functional; details: NCI-H23, 48 h; for GI50: read-out: pGI50 (converted)
SNB-19 = assay: Cytotoxicity against human SNB19 cells after 48 hrs by SRB assay; assay type: functional; details: SNB-19, 48 h; for GI50: read-out: pGI50 (converted)
UACC-62 = assay: Cytotoxicity against human UACC62 cells after 48 hrs by SRB assay; assay type: functional; details: UACC-62, 48 h; for GI50: read-out: pGI50 (converted); for CC50: read-out: pLC50 (the source's name) (converted)
OVCAR-4 = assay: Cytotoxicity against human OVCAR4 cells after 48 hrs by SRB assay; assay type: functional; details: OVCAR-4, 48 h; for GI50: read-out: pGI50 (converted); for CC50: read-out: pLC50 (the source's name) (converted)
UO-31 = assay: Cytotoxicity against human UO31 cells after 48 hrs by SRB assay; assay type: functional; details: UO-31, 48 h; for GI50: read-out: pGI50 (converted)
PC-3 [2] = assay: Cytotoxicity against human PC3 cells after 48 hrs by SRB assay; assay type: functional; details: PC-3, 48 h; for GI50: read-out: pGI50 (converted)
HT-29 [3] = assay: Growth inhibition of human HT-29 cells assessed as cell growth at 10^-8 M incubated for 48 hrs by sulforhodamine B assay relative to control; assay type: functional; details: HT-29, 48 h, read-out: Activity
KM12 = assay: Growth inhibition of human KM12 cells assessed as cell growth at 10^-8 M incubated for 48 hrs by sulforhodamine B assay relative to control; assay type: functional; details: KM12, 48 h, read-out: Activity
NCI/ADR-RES = assay: Growth inhibition of human NCI/ADR-RES cells assessed as cell growth at 10^-8 M incubated for 48 hrs by sulforhodamine B assay relative to control; assay type: functional; details: read-out: Activity
A498 = assay: Growth inhibition of human A498 cells assessed as cell growth at 10^-8 M incubated for 48 hrs by sulforhodamine B assay relative to control; assay type: functional; details: A498, 48 h, read-out: Activity
T47D = assay: Growth inhibition of human T47D cells assessed as cell growth at 10^-8 M incubated for 48 hrs by sulforhodamine B assay relative to control; assay type: functional; details: read-out: Activity
A549 [4] = assay: Growth inhibition of human A549/ATCC cells assessed as cell growth at 10^-7 M incubated for 48 hrs by sulforhodamine B assay relative to control; assay type: functional; details: A549, 48 h, read-out: Activity
SF-295 = assay: Growth inhibition of human SF295 cells assessed as cell growth at 10^-7 M incubated for 48 hrs by sulforhodamine B assay relative to control; assay type: functional; details: SF-295, 48 h, read-out: Activity
OVCAR-8 = assay: Growth inhibition of human OVCAR8 cells assessed as cell growth at 10^-7 M incubated for 48 hrs by sulforhodamine B assay relative to control; assay type: functional; details: OVCAR-8, 48 h, read-out: Activity
786-0 = assay: Growth inhibition of human 786-0 cells assessed as cell growth at 10^-7 M incubated for 48 hrs by sulforhodamine B assay relative to control; assay type: functional; details: 786-0, 48 h, read-out: Activity
DU-145 = assay: Growth inhibition of human DU145 cells assessed as cell growth at 10^-7 M incubated for 48 hrs by sulforhodamine B assay relative to control; assay type: functional; details: DU-145, 48 h, read-out: Activity
HCT-116 = assay: Growth inhibition of human HCT116 cells assessed as cell growth at 10^-6 M incubated for 48 hrs by sulforhodamine B assay relative to control; assay type: functional; details: HCT-116, 48 h, read-out: Activity
HT-29 [5] = assay: Growth inhibition of human HT-29 cells assessed as cell growth at 10^-6 M incubated for 48 hrs by sulforhodamine B assay relative to control; assay type: functional; details: HT-29, 48 h, read-out: Activity
TK-10 [6] = assay: Growth inhibition of human TK10 cells assessed as cell growth at 10^-6 M incubated for 48 hrs by sulforhodamine B assay relative to control; assay type: functional; details: TK-10, 48 h, read-out: Activity
PC-3 [7] = assay: Growth inhibition of human PC3 cells assessed as cell growth at 10^-6 M incubated for 48 hrs by sulforhodamine B assay relative to control; assay type: functional; details: PC-3, 48 h, read-out: Activity
Hs-578T = assay: Growth inhibition of human Hs 578T cells assessed as cell growth at 10^-6 M incubated for 48 hrs by sulforhodamine B assay relative to control; assay type: functional; details: read-out: Activity
NCI-H23 [8] = assay: Growth inhibition of human NCI-H23 cells assessed as cell growth at 10^-5 M incubated for 48 hrs by sulforhodamine B assay relative to control; assay type: functional; details: NCI-H23, 48 h, read-out: Activity
SW-620 = assay: Growth inhibition of human SW620 cells assessed as cell growth at 10^-5 M incubated for 48 hrs by sulforhodamine B assay relative to control; assay type: functional; details: SW-620, 48 h, read-out: Activity
U-251 [9] = assay: Growth inhibition of human U251 cells assessed as cell growth at 10^-5 M incubated for 48 hrs by sulforhodamine B assay relative to control; assay type: functional; details: U-251, 48 h, read-out: Activity
Malme-3M = assay: Growth inhibition of human MALME-3M cells assessed as cell growth at 10^-5 M incubated for 48 hrs by sulforhodamine B assay relative to control; assay type: functional; details: read-out: Activity
BT-549 = assay: Growth inhibition of human BT549 cells assessed as cell growth at 10^-5 M incubated for 48 hrs by sulforhodamine B assay relative to control; assay type: functional; details: BT-549, 48 h, read-out: Activity
NCI-H226 = assay: Growth inhibition of human NCI-H226 cells assessed as cell growth at 10^-4 M incubated for 48 hrs by sulforhodamine B assay relative to control; assay type: functional; details: NCI-H226, 48 h, read-out: Activity
U-251 [10] = assay: Growth inhibition of human U251 cells assessed as cell growth at 10^-4 M incubated for 48 hrs by sulforhodamine B assay relative to control; assay type: functional; details: U-251, 48 h, read-out: Activity
SN12C = assay: Growth inhibition of human SN12C cells assessed as cell growth at 10^-4 M incubated for 48 hrs by sulforhodamine B assay relative to control; assay type: functional; details: read-out: Activity
TK-10 [11] = assay: Growth inhibition of human TK10 cells assessed as cell growth at 10^-4 M incubated for 48 hrs by sulforhodamine B assay relative to control; assay type: functional; details: TK-10, 48 h, read-out: Activity
HMEC-1 = assay: Antiproliferative activity against HMEC1 cells after 4 days by Coulter counter method; assay type: cell-based; details: Homo sapiens, HMEC-1, 96 h
In short: (§1)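 Primary HUVEC, primary HMVEC-d and the HMEC-1 line seeded at 20,000 cells/well in gelatin-coated plates in EC growth medium (EGM2). After overnight incubation, 5-fold compound dilutions added. Cells proliferated four days with compound, then trypsinized and counted by Coulter counter to derive IC₅₀.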

[12] = Antiproliferative activity against HMVEC-d cells after 4 days by Coulter counter method; assay type: cell-based; details: Homo sapiens, 96 h; in short: as §1
A549 [13] = assay: Growth inhibition of human A549/ATCC cells assessed as cell growth at 10^-4 M incubated for 48 hrs by sulforhodamine B assay relative to control; assay type: functional; details: A549, 48 h, read-out: Activity
[14] = read-out: pLC50 (the source's name) (converted)
[15] = read-out: LC50 (the source's name)

SMILES: C#C[C@@]1(O)[C@@H](CO)O[C@@H](n2cc(F)c3c(N)ncnc32)[C@@H]1O
- TGI (NCI-H23 [1]; read-out: TGI): 6.85 µM
- GI50 (NCI-H23 [1]): 0.398 µM
- CC50 (NCI-H23 [1]; [14]): > 100 µM
- TGI (NCI-H23 [1]; read-out: pTGI (converted)): 6.92 µM
- CC50 (SNB-19; [15]): > 100 µM
- TGI (SNB-19; read-out: TGI): 13.7 µM
- GI50 (SNB-19): 0.525 µM
- TGI (SNB-19; read-out: pTGI (converted)): 13.8 µM
- TGI (UACC-62; read-out: TGI): 1.47 µM
- GI50 (UACC-62): 0.331 µM
- CC50 (UACC-62): 7.24 µM
- TGI (UACC-62; read-out: pTGI (converted)): 1.48 µM
- TGI (OVCAR-4; read-out: TGI): 8.67 µM
- GI50 (OVCAR-4): 1 µM
- CC50 (OVCAR-4): > 100 µM
- TGI (OVCAR-4; read-out: pTGI (converted)): 8.71 µM
- TGI (UO-31; read-out: TGI): 2.48 µM
- GI50 (UO-31): 0.468 µM
- CC50 (UO-31; [14]): > 100 µM
- TGI (UO-31; read-out: pTGI (converted)): 2.51 µM
- CC50 (PC-3 [2]; [15]): > 100 µM
- TGI (PC-3 [2]; read-out: TGI): 3.24 µM
- GI50 (PC-3 [2]): 0.295 µM
- TGI (PC-3 [2]; read-out: pTGI (converted)): 3.24 µM
- growth at 0.01 µM (HT-29 [3]): 96%
- growth at 0.01 µM (KM12): 104%
- growth at 0.01 µM (NCI/ADR-RES): 100%
- growth at 0.01 µM (A498): 86%
- growth at 0.01 µM (T47D): 101%
- growth at 0.1 µM (A549 [4]): 92%
- growth at 0.1 µM (SF-295): 94%
- growth at 0.1 µM (OVCAR-8): 74%
- growth at 0.1 µM (786-0): 87%
- growth at 0.1 µM (DU-145): 92%
- growth at 1 µM (HCT-116): 4%
- growth at 1 µM (HT-29 [5]): 11%
- growth at 1 µM (TK-10 [6]): 42%
- growth at 1 µM (PC-3 [7]): 11%
- growth at 1 µM (Hs-578T): 97%
- growth at 10 µM (NCI-H23 [8]): -4%
- growth at 10 µM (SW-620): -5%
- growth at 10 µM (U-251 [9]): 1%
- growth at 10 µM (Malme-3M): -34%
- growth at 10 µM (BT-549): -28%
- growth at 100 µM (NCI-H226): -45%
- growth at 100 µM (U-251 [10]): -18%
- growth at 100 µM (SN12C): -24%
- growth at 100 µM (TK-10 [11]): -24%
- IC50 (HMEC-1): 0.061 µM
- IC50 [12]: < 0.00128 µM

SMILES: C#C[C@@]1(O)[C@@H](CO)O[C@@H](n2ccc3c(N)ncnc32)[C@@H]1O
- CC50 (NCI-H23 [1]; [15]): > 100 µM
- TGI (NCI-H23 [1]; read-out: TGI): 4.32 µM
- GI50 (NCI-H23 [1]): 1.17 µM
- TGI (NCI-H23 [1]; read-out: pTGI (converted)): 4.37 µM
- TGI (SNB-19; read-out: TGI): 6.6 µM
- GI50 (SNB-19): 1.62 µM
- CC50 (SNB-19; [14]): > 100 µM
- TGI (SNB-19; read-out: pTGI (converted)): 6.61 µM
- TGI (UACC-62; read-out: TGI): 4.48 µM
- GI50 (UACC-62): 1.78 µM
- CC50 (UACC-62): 19.5 µM
- TGI (UACC-62; read-out: pTGI (converted)): 4.47 µM
- TGI (OVCAR-4; read-out: TGI): 7.79 µM
- GI50 (OVCAR-4): 1.95 µM
- CC50 (OVCAR-4): 28.2 µM
- TGI (OVCAR-4; read-out: pTGI (converted)): 7.76 µM
- TGI (UO-31; read-out: TGI): 3.58 µM
- GI50 (UO-31): 1.41 µM
- TGI (UO-31; read-out: pTGI (converted)): 3.55 µM
- TGI (PC-3 [2]; read-out: TGI): 3.54 µM
- GI50 (PC-3 [2]): 0.813 µM
- CC50 (PC-3 [2]; [14]): 33.1 µM
- TGI (PC-3 [2]; read-out: pTGI (converted)): 3.55 µM
- growth at 0.01 µM (HT-29 [3]): 99%
- growth at 0.01 µM (KM12): 98%
- growth at 0.01 µM (NCI/ADR-RES): 97%
- growth at 0.01 µM (A498): 85%
- growth at 0.01 µM (T47D): 92%
- growth at 0.1 µM (A549 [4]): 107%
- growth at 0.1 µM (SF-295): 98%
- growth at 0.1 µM (OVCAR-8): 106%
- growth at 0.1 µM (786-0): 92%
- growth at 0.1 µM (DU-145): 98%
- growth at 1 µM (HCT-116): 38%
- growth at 1 µM (HT-29 [5]): 49%
- growth at 1 µM (TK-10 [6]): 88%
- growth at 1 µM (PC-3 [7]): 45%
- growth at 1 µM (Hs-578T): 114%
- growth at 10 µM (NCI-H23 [8]): -32%
- growth at 10 µM (SW-620): 5%
- growth at 10 µM (U-251 [9]): 2%
- growth at 10 µM (Malme-3M): -25%
- growth at 10 µM (BT-549): -63%
- growth at 100 µM (NCI-H226): -61%
- growth at 100 µM (U-251 [10]): -30%
- growth at 100 µM (SN12C): -64%
- growth at 100 µM (TK-10 [11]): -5%
- IC50 (HMEC-1): 0.061 µM
- growth at 100 µM (A549 [13]): 3%
